Laboratory results from ChEMBL document CHEMBL4130355, “Development of a series of novel 4-anlinoquinazoline derivatives possessing quinazoline skeleton: Design, synthesis, EGFR kinase inhibitory efficacy, and evaluation of anticancer activities in vitro” (Eur J Med Chem, 2017).
Activity calls are given as the source filed them. The rule behind the calls is not given here.

Columns and labels:
HepG2 [1] = experiment: Cell cycle arrest in human HepG2 assessed as accumulation at G0/G1 phase at 10 uM after 48 hrs by propidium iodide-staining based flow cytometry (reference value: 69.40%); type: functional
In short: (§1)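 HepG2 cells at 5.0 × 10^5/well were grown 24 h, then treated at 0, 2.5, 5.0 or 10.0 µM for 48 h alongside medium-only wells. Cells fixed in 70% ice-cold ethanol for ≥24 h, treated with RNase A at 37 °C for 30 min, then stained with propidium iodide for 30 min at 4 °C in the dark. DNA content read by flow cytometry. Average of at least three experiments.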

HepG2 [2] = experiment: Induction of apoptosis in human HepG2 cells assessed as intracellular free Ca2+ levels at 2.5 uM after 48 hrs by FL1 channel/FACS analysis (reference value: 14.2%); type: functional
In short: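 HepG2 seeded at 5.0 × 10^5 cells/mL, 24 h at 37 °C in 5% CO2, then treated 48 h (2.5–20 µM). Harvested cells were washed in ice-cold PBS and loaded with 4 µM Fluo-3/AM for 30 min. After trypsinizing, they were washed twice and resuspended in HEPES, and fluorescence was measured in the FL-1 channel by flow cytometry. Values are averages of at least three independent experiments.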

HepG2 [3] = experiment: Induction of mitochondrial membrane potential loss in human HepG2 cells assessed as mitochondrial membrane potential levels at 2.5 uM after 48 hrs by rhodamine-123 dye based FACS analysis (reference value: 90.4%); type: functional
HepG2 [4] = experiment: Cell cycle arrest in human HepG2 assessed as accumulation at S phase at 5 uM after 48 hrs by propidium iodide-staining based flow cytometry (reference value: 21.46%); type: functional; in short: as §1
HepG2 [5] = experiment: Induction of apoptosis in human HepG2 cells assessed as caspase-3 activity at 2.5 uM after 48 hrs by colorimetric assay relative to control; type: functional
In short: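 After 48 h treatment, HepG2 were rinsed in ice-cold PBS and lysed 1–1.5 h on ice in buffer with 1% DTT. Lysate was spun at 10,000×g for 1 min at 4 °C; supernatant protein was measured by Bradford. Supernatant was mixed with 2× reaction buffer (1% DTT) plus caspase-3 chromogenic peptide substrate, held 4 h at 37 °C, and read at 405 nm.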

HepG2 [6] = experiment: Induction of apoptosis in human HepG2 cells assessed as chromatin condensation at 2.5 to 20 uM after 48 hrs by Hoechst 33342/propidium iodide double staining based laser scanning confocal microscopy; type: functional, cell-based
In short: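 HepG2 plated at 5.0 × 10^4 cells/well in DMEM with 10% FBS, 24 h at 37 °C, then treated 48 h (2.5–20 µM). After two ice-cold PBS washes, cells were stained with Hoechst 33342/PI mixed 1:1 for 30 min at 37 °C in the dark, washed three times, and imaged by laser scanning confocal microscopy at 200×.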

HepG2 [7] = experiment: Induction of apoptosis in human HepG2 cells after 48 hrs by AnnexinV-FITC/propidium iodide double staining-based flow cytometry; type: functional, cell-based
A549 [8] = experiment: Antiproliferative activity against human A549 cells at 1 uM after 72 hrs by MTT assay relative to control; type: functional
In short: (§2)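 MTT assay in triplicate wells. Cells (2 × 10^3/well) were attached 24 h, then treated at 0.1, 1, 10, 50 or 100 µM for 24, 48 or 72 h. MTT added for 4 h, SDS solubilisation, absorbance at 570/650 nm. Inhibition = 1 − (OD treated − blank)/(OD control − blank). Reported as mean ± SD of three independent experiments.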

HepG2 [9] = experiment: Cytotoxicity against human HepG2 cells at 20 uM after 48 hrs by LDH release assay (reference value: 100%); type: functional
In short: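 LDH release. HepG2 cells at 1.0 × 10^5/well were incubated 24 h at 37 °C, then treated at 2.5–40 µM for 48 h. Cells lysed with 2% lysate for 1 h gave the full-release (100%) reference; medium-only cells were the low control. LDH in the supernatant was measured per kit. Triplicates, three independent repeats.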

A549 [10] = experiment: Antiproliferative activity against human A549 cells at 10 uM after 72 hrs by MTT assay relative to control; type: functional; in short: as §2

COc1cc2c(Nc3ccc(C#N)cc3)ncnc2cc1OCCCN1CCC(c2ccccc2)CC1
Activity (HepG2 [1]): 60.72%
Activity (HepG2 [2]): 41.7%
Activity (HepG2 [3]): 88.3%
Activity (HepG2 [4]): 25.1%
Activity (HepG2 [5]): 138%
Activity (HepG2 [6]): Active
Activity (HepG2 [7]): Dose-dependent effect
Activity (A549 [8]): 1.5%
Activity (HepG2 [9]): 52.94%
Activity (A549 [10]): 34.1%
